{"data": "Experimental data pooled from the literature", "USP51": "Ubiquitin carboxyl-terminal hydrolase 51 (USP51, Homo sapiens, UniProt Q70EK9)", "CASP3": "Caspase-3 (CASP3, Homo sapiens, UniProt P42574)", "PDE10A": "cAMP and cAMP-inhibited cGMP 3',5'-cyclic phosphodiesterase 10A (PDE10A, Homo sapiens, UniProt Q9Y233)", "note": "Compare with care: the assays were run in different laboratories."}
{"Compound": "CC1=C2[C@H]3OC(=O)[C@@H](C)[C@@H]3CC[C@@]2(C)C=CC1=O", "target": "USP51", "effect on": "enzyme activity", "mode": "inhibitor", "concentration": "5 µM", "inhibition [%]": 28}
{"Compound": "CC(C)N1CCC[C@H]1CNC(=O)c1cn(C2CCCC2)c(=O)c2c1c1ccccc1n2C", "target": "Sodium- and chloride-dependent GABA transporter 1 (Slc6a1, Rattus norvegicus, UniProt P23978)", "effect on": "ligand displacement", "method": "radioligand", "concentration": "10 µM", "inhibition [%]": -2}
{"Compound": "C#Cc1n[nH]c2c(-c3cn([C@@H](C)c4ccccc4)c(=O)[nH]c3=O)cc(F)cc12", "target": "DNA-dependent protein kinase catalytic subunit (PRKDC, Homo sapiens, UniProt P78527)", "effect on": "enzyme activity", "mode": "inhibitor", "concentration": "0.1 µM", "inhibition [%]": -1.6}
{"Compound": "CC(C)[C@]12O[C@H]1[C@@H]1O[C@]13[C@]1(O[C@H]1C[C@H]1C4=C(CC[C@@]13C)C(=O)OC4)[C@@H]2O", "target": "USP51", "effect on": "enzyme activity", "mode": "inhibitor", "concentration": "5 µM", "inhibition [%]": 0}
{"Compound": "N=C(N)c1ccc2cc(OC(=O)c3ccc(N=C(N)N)cc3)ccc2c1", "target": "CASP3", "effect on": "enzyme activity", "mode": "inhibitor", "concentration": "10 µM", "inhibition [%]": 0}
{"Compound": "c1ccc(C(NCCNC(c2ccccc2)c2ccccc2)c2ccccc2)cc1", "target": "PDE10A", "effect on": "enzyme activity", "mode": "inhibitor", "concentration": "10 µM", "inhibition [%]": 0}
{"Compound": "CC(=O)N[C@@H](CC(=O)O)C(=O)N[C@@H](CC(N)=O)C(=O)N[C@@H](CC(C)C)C(=O)N[C@H](C=O)CC(=O)O", "target": "CASP3", "effect on": "enzyme activity", "mode": "inhibitor", "concentration": "10 nM", "inhibition [%]": 25}
{"Compound": "C#Cc1n[nH]c2c(-c3cn([C@@H](C)c4ccccn4)c(=O)[nH]c3=O)cc(F)cc12", "target": "AP2-associated protein kinase 1 (AAK1, Homo sapiens, UniProt Q2M2I8)", "effect on": "enzyme activity", "mode": "inhibitor", "concentration": "0.1 µM", "inhibition [%]": 4.6}
{"Compound": "CCOC(=O)c1ccc(OC(=O)CCCCCNC(=N)N)cc1", "target": "CASP3", "effect on": "enzyme activity", "mode": "inhibitor", "concentration": "10 µM", "inhibition [%]": 2}
{"Compound": "O=C1CCC[C@@H]2[C@H]3CCCN4CCC[C@H](CN12)[C@@H]34", "target": "USP51", "effect on": "enzyme activity", "mode": "inhibitor", "concentration": "5 µM", "inhibition [%]": 0}
{"Compound": "C[C@H](C(=O)N[C@H]1COc2ccccc2[C@@H]1S(C)(=O)=O)c1ccc(F)cc1", "target": "PDE10A", "effect on": "enzyme activity", "mode": "inhibitor", "concentration": "10 µM", "inhibition [%]": -4}
{"Compound": "O=C(Nc1cccnn1)N1CCN([C@@H]2CCOc3cc(C(F)(F)F)ccc32)CC1", "target": "Melanin-concentrating hormone receptor 1 (MCHR1, Homo sapiens, UniProt Q99705)", "effect on": "cell-free assay", "concentration": "20 µM", "inhibition [%]": -13}
{"Compound": "C[C@H]1C(=O)O[C@@H]2CCN3CC=C(COC(=O)[C@](C)(O)[C@]1(C)O)[C@H]23", "target": "USP51", "effect on": "enzyme activity", "mode": "inhibitor", "concentration": "5 µM", "inhibition [%]": 42}
{"Compound": "O=C(O[C@@H]1Cc2c(O)cc(O)cc2O[C@@H]1c1cc(O)c(O)c(O)c1-c1c([C@H]2Oc3cc(O)cc(O)c3C[C@H]2OC(=O)c2cc(O)c(O)c(O)c2)cc(O)c(O)c1O)c1cc(O)c(O)c(O)c1", "target": "Tyrosine-protein phosphatase non-receptor type 22 (PTPN22, Homo sapiens, UniProt Q9Y2R2)", "effect on": "enzyme activity", "mode": "inhibitor", "method": "fluorescence", "concentration": "10 µM", "inhibition [%]": 25}
{"Compound": "CC[C@H]1[C@@H]2C[C@H]3[C@@H]4N(C)c5ccccc5[C@]45C[C@@H]([C@H]2[C@H]5O)N3[C@@H]1O", "target": "USP51", "effect on": "enzyme activity", "mode": "inhibitor", "concentration": "5 µM", "inhibition [%]": 26}
{"Compound": "Cc1ncc(C)n2nc(/C=C/c3nc(N4CCCC4)cc(N4CCOCC4)n3)nc12", "target": "Peroxisome proliferator-activated receptor gamma (PPARG, Homo sapiens, UniProt P37231)", "effect on": "ligand displacement", "concentration": "10 µM", "inhibition [%]": 3}
{"Compound": "Cn1cc(-c2cc(F)cc(N3CCn4c(cc5c4CCCC5)C3=O)c2CO)cc(Nc2ccc(N3CCN(C4COC4)CC3)cn2)c1=O", "target": "Calcium/calmodulin-dependent protein kinase type IV (CAMK4, Homo sapiens, UniProt Q16566)", "effect on": "enzyme activity", "mode": "inhibitor", "concentration": "0.1 µM", "inhibition [%]": 15}
